Data from ChEMBL document CHEMBL1124223, “1-Substituted 7-[3-[(ethylamino)methyl]-1-pyrrolidinyl]-6,8- difluoro-1,4-dihydro-4-oxo-3-quinolinecarboxylic acids. New quantitative structure-activity relationships at N1 for the quinolone antibacterials” (1988).
In brackets after ≈: the same amount, converted by molar mass.

Tests used:
Type in all cases: functional
Escherichia coli [1] = assay: Potency against Escherichia coli (H560)
Escherichia coli [2] = assay: Potency against Gram-negative mean
Escherichia coli [3] = assay: Minimum inhibitory concentration against Escherichia coli (H560)
Outline: (§1)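 MICs were determined by standard microtitration against a panel of 11 bacterial strains. Aqueous stock solutions were prepared with 0.1 N sodium or potassium hydroxide.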

Escherichia coli [4] = assay: Minimum inhibitory concentration against Escherichia coli (vogel); outline: as §1
Enterobacter cloacae = assay: Minimum inhibitory concentration against Enterobacter cloacae. (MA2446).
Klebsiella pneumoniae = assay: Minimum inhibitory concentration against Klebsiella pneumoniae (MGH-2); outline: as §1
Mus musculus [5] = assay: In vivo activity against Pseudomonas aeruginosa (po); conditions: read-out: PD50
Outline: (§2)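 Median protective dose (PD50, mg/kg) measured in acute, lethal, systemic infections in female Charles River CD-1 mice. A single dose of compound was given at the time of bacterial challenge. Aqueous stock solutions were made with 0.1 N sodium or potassium hydroxide.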

Mus musculus [6] = assay: In vivo activity against Pseudomonas aeruginosa (sc); conditions: read-out: PD50; outline: as §2
Mus musculus [7] = assay: In vivo activity against Streptococcus pneumoniae (po); conditions: read-out: PD50; outline: as §2
Mus musculus [8] = assay: In vivo activity against Streptococcus pneumoniae (sc); conditions: read-out: PD50; outline: as §2
Mus musculus [9] = assay: In vivo activity against Streptococcus pyogenes (po); conditions: read-out: PD50; outline: as §2
Mus musculus [10] = assay: In vivo activity against Streptococcus pyogenes (sc); conditions: read-out: PD50; outline: as §2
Mus musculus [11] = assay: In vivo activity against Escherichia coli (po); conditions: read-out: PD50; outline: as §2
Pseudomonas aeruginosa = assay: Minimum inhibitory concentration against Pseudomonas aeruginosa. (UI-18); outline: as §1
Providencia rettgeri = assay: Minimum inhibitory concentration against Providencia rettgeri. (M1771); outline: as §1
Streptococcus pyogenes = assay: Minimum inhibitory concentration against Streptococcus pyogenes (C203).; outline: as §1
Staphylococcus aureus [12] = assay: Minimum inhibitory concentration against Staphylococcus aureus (H-228).; outline: as §1
Staphylococcus aureus [13] = assay: Minimum inhibitory concentration against Staphylococcus aureus (UC76).; outline: as §1
Streptococcus pneumoniae = assay: Minimum inhibitory concentration against Streptococcus pneumoniae (SV-1).; outline: as §1
Enterobacter [14] = assay: Minimum inhibitory concentration against gram-negative enterobacteriaceae.
Outline: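 This value is the geometric mean of microtitration MICs for the Gram-negative Enterobacteriaceae strains in the 11-organism panel. Aqueous stocks were prepared in 0.1 N sodium or potassium hydroxide.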

Mus musculus [15] = assay: In vivo activity against Escherichia coli (sc); conditions: read-out: PD50; outline: as §2
Enterococcus faecalis = assay: Minimum inhibitory concentration against Streptococcus faecalis (MGH-2).; outline: as §1
Enterobacter [16] = assay: Minimum inhibitory concentration as geometric mean calculated for the gram-negative enterobacteriaceae.
Outline: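 MICs were determined by standard microtitration. The value is the geometric mean of the MICs across the Gram-negative Enterobacteriaceae strains in the test panel.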

Row | Structure (SMILES) | MIC (Escherichia coli [3]) [µg/mL] | MIC (Escherichia coli [4]) [µg/mL] | MIC (Enterobacter cloacae) [µg/mL] | MIC (Klebsiella pneumoniae) [µg/mL] | ED50 (Mus musculus [5]) [mg/kg] | ED50 (Mus musculus [6]) [mg/kg] | ED50 (Mus musculus [7]) [mg/kg] | ED50 (Mus musculus [8]) [mg/kg] | ED50 (Mus musculus [9]) [mg/kg] | ED50 (Mus musculus [10]) [mg/kg] | ED50 (Mus musculus [11]) [mg/kg] | MIC (Pseudomonas aeruginosa) [µg/mL] | MIC (Providencia rettgeri) [µg/mL] | MIC (Streptococcus pyogenes) [µg/mL] | MIC (Staphylococcus aureus [12]) [µg/mL] | MIC (Staphylococcus aureus [13]) [µg/mL] | MIC (Streptococcus pneumoniae) [µg/mL] | ED50 (Mus musculus [15]) [mg/kg] | MIC (Enterococcus faecalis) [µg/mL] | further results
1 | CCNCC1CCN(c2c(F)cc3c(=O)c(C(=O)O)cn(CC)c3c2F)C1 (configuration not stated) [MERAFLOXACIN] | 0.1 (≈ 0.264 µM) | 0.1 (≈ 0.264 µM) | 0.2 (≈ 0.527 µM) | 0.2 (≈ 0.527 µM) | > 200 | 76 | 20 | 4 | 9 | 3 | 12 | 1.6 (≈ 4.22 µM) | 0.4 (≈ 1.05 µM) | 0.1 (≈ 0.264 µM) | 0.1 (≈ 0.264 µM) | 0.05 (≈ 0.132 µM) | 0.1 (≈ 0.264 µM) | 2 | 0.1 (≈ 0.264 µM) | Log (Escherichia coli [1]): 6.59 1/M MIC; Log (Escherichia coli [2]): 6.35 1/M MIC; MIC (Enterobacter [14]): 0.17 µg/mL (≈ 0.448 µM)
2 | CCn1cc(C(=O)O)c(=O)c2cc(F)c(N3CCNCC3)cc21 [NORFLOXACIN] | 0.1 (≈ 0.313 µM) | 0.025 (≈ 0.0783 µM) | 0.1 (≈ 0.313 µM) | 0.05 (≈ 0.157 µM) | 76 | 11 | > 100 | > 100 | > 100 | 45 | 4 | 0.2 (≈ 0.626 µM) | 0.05 (≈ 0.157 µM) | 0.8 (≈ 2.51 µM) | 0.8 (≈ 2.51 µM) | 0.05 (≈ 0.157 µM) | 1.6 (≈ 5.01 µM) | 0.6 | 1.6 (≈ 5.01 µM) | MIC (Enterobacter [16]): 0.06 µg/mL (≈ 0.188 µM)
